Laboratory results reported in ChEMBL document CHEMBL3804800, “(E)-3-Heteroarylidenechroman-4-ones as potent and selective monoamine oxidase-B inhibitors” (Eur J Med Chem, 2016).

What was measured:
[1] = target: T1, Amine oxidase [flavin-containing] B (Homo sapiens, UniProt P27338); assay: biochemical; format: cell-based, BTI-TN-5B1-4
T1 sequence (P27338 whole entry): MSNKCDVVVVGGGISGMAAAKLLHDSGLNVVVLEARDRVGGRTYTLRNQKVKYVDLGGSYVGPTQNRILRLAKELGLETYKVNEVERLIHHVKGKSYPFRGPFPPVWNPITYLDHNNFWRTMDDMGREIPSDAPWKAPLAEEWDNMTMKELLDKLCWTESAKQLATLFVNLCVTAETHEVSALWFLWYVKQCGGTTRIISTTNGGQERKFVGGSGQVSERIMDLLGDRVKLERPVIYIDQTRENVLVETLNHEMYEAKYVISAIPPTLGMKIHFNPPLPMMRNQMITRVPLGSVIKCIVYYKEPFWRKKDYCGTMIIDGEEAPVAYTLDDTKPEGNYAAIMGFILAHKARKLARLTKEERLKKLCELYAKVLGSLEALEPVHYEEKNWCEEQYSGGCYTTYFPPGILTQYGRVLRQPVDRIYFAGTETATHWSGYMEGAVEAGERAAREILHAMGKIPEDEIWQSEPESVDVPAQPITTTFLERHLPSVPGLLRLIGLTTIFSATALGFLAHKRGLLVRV

[2] = Selectivity index, ratio of IC50 for human recombinant microsomal MAO-A expressed in baculovirus infected BTI-TN-5B1-4 cells to IC50 for human recombinant microsomal MAO-B expressed in baculovirus infected BTI-TN-5B1-4 cells
[3] = target: T2, Amine oxidase [flavin-containing] A (Homo sapiens, UniProt P21397); assay: Inhibition of human recombinant microsomal MAO-A expressed in baculovirus infected BTI-TN-5B1-4 cells using p-tyramine as substrate assessed as reduction in H2O2 production at 100 uM preincubated for 15 mins followed by substrate addition measured for 15 mins Amplex red dye based fluorimetric method relative to control; conditions: for inhibition at 100 µM: BTI-TN-5B1-4, human, 0.25 h; for inhibition (INH): human, bti-tn-5b1-4, 0.25 h, 100 µM
T2 sequence (P21397 whole entry): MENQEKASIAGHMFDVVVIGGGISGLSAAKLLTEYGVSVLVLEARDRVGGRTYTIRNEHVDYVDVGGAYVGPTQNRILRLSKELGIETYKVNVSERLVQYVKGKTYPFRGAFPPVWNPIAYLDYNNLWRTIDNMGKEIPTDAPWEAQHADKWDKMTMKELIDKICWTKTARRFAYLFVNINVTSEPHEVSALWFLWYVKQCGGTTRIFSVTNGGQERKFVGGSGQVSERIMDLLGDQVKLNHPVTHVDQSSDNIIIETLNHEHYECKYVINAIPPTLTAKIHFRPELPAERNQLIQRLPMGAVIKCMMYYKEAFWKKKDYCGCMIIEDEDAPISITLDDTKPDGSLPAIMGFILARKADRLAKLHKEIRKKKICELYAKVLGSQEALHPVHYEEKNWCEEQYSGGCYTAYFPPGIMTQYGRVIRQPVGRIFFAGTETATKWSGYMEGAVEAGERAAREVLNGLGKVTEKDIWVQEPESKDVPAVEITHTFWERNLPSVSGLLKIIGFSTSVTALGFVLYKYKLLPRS
Method in brief: (§1)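 Microsomal hMAO-A or hMAO-B from baculovirus-infected BTI-TN-5B1-4 insect cells. Activity read as H2O2 formed from p-tyramine, detected by Amplex Red resorufin fluorescence. Test compounds were checked for direct reaction with Amplex Red. Highest concentration tested was 100 μM for some compounds and 1 mM for others. Mean ± S.E.M. from five experiments.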

[4] = target: T1, Amine oxidase [flavin-containing] B; assay: Reversible inhibition of human recombinant microsomal MAO-B expressed in baculovirus infected BTI-TN-5B1-4 cells at 10 times IC50 using p-tyramine as substrate assessed as reduction in H2O2 production preincubated for 30 mins followed by substrate addition for 15 mins followed by compound dilution by Amplex red dye based fluorimetric method; conditions: bti-tn-5b1-4, 0.25 h
Method in brief: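 Dilution method. […] The mixture was then diluted 100-fold into buffer containing Amplex Red, horseradish peroxidase and p-tyramine, and the reaction was monitored for 15 min. Slope was compared with a control preincubated and diluted without inhibitor.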

[5] = target: T1, Amine oxidase [flavin-containing] B; assay: Inhibition of human recombinant microsomal MAO-B expressed in baculovirus infected BTI-TN-5B1-4 cells using p-tyramine as substrate assessed as reduction in H2O2 production at 1 mM preincubated for 15 mins followed by substrate addition measured for 15 mins Amplex red dye based fluorimetric method; conditions: bti-tn-5b1-4, 0.25 h, 1000 µM
Method in brief: as §1

**Q.** For `O=C1/C(=C/c2ccc[nH]2)COc2ccccc21`, which IC50 [1] is on record?
**A.** 13.8 µM

**Q.** What about the Ratio IC50 [2] of the same compound?
**A.** 7.3

**Q.** And the inhibition at 100 µM [3]?
**A.** 40%

**Q.** Which IC50 [1] does the source give for `Nc1ccc(/C=C2\COc3ccccc3C2=O)cn1` here?
**A.** 2.39 µM

**Q.** What about the Ratio IC50 [2] of the same compound?
**A.** > 42

**Q.** And the “inhibition (INH)” value [3]?
**A.** Not Active

**Q.** For `O=C1/C(=C/c2ccco2)COc2ccccc21`, which IC50 [1] is on record?
**A.** 3.77 µM

**Q.** And the Ratio IC50 [2]?
**A.** 27

**Q.** What about the inhibition at 100 µM [3] of the same compound?
**A.** 40%

**Q.** For `O=C1/C(=C/c2cccnc2)COc2ccccc21`, which IC50 [1] is on record?
**A.** 8.23 µM

**Q.** What about the Ratio IC50 [2] of the same compound?
**A.** > 12

**Q.** And the “inhibition (INH)” value [3]?
**A.** Not Active

**Q.** For `O=C1/C(=C/c2c[nH]cn2)COc2cc(Cl)cc(Cl)c21`, which IC50 [1] is on record?
**A.** 10.2 µM

**Q.** And the Ratio IC50 [2]?
**A.** 9.8

**Q.** And the inhibition at 100 µM [3]?
**A.** 40%

**Q.** Which results are given for `CN(C)c1ccc(/C=C2\COc3cc(Cl)cc(Cl)c3C2=O)cn1`?
**A.** IC50 [1]: 10.5 µM; Ratio IC50 [2]: 9.5; inhibition at 100 µM [3]: 40%

**Q.** With `O=C1/C(=C/c2c[nH]cn2)COc2ccccc21` as the compound, how does the IC50 [1] read?
**A.** 20.2 µM

**Q.** And the Ratio IC50 [2]?
**A.** 5

**Q.** And the inhibition at 100 µM [3]?
**A.** 40%

**Q.** For `CN(C)c1ncc(/C=C2\COc3ccccc3C2=O)cn1`, which IC50 [1] is on record?
**A.** 0.241 µM

**Q.** And the Ratio IC50 [2]?
**A.** > 415

**Q.** What about the “inhibition (INH)” value [3] of the same compound?
**A.** Not Active

**Q.** For `O=C1/C(=C/c2ccncc2)COc2ccccc21`, which IC50 [1] is on record?
**A.** 12.4 µM

**Q.** And the Ratio IC50 [2]?
**A.** > 8

**Q.** And the “inhibition (INH)” value [3]?
**A.** Not Active

**Q.** Which results are given for `CN(C)c1ccc(/C=C2\COc3ccccc3C2=O)cn1`?
**A.** IC50 [1]: 0.213 µM; Ratio IC50 [2]: > 469; inhibition (INH) [3]: Not Active

**Q.** For `COc1ccc2c(c1)OC/C(=C\c1cnc(N(C)C)nc1)C2=O`, which IC50 [1] is on record?
**A.** 10.4 µM

**Q.** And the Ratio IC50 [2]?
**A.** > 9.6

**Q.** What about the “inhibition (INH)” value [3] of the same compound?
**A.** Not Active

**Q.** Which results are given for `CN(C)c1ncc(/C=C2\COc3cc(Cl)cc(Cl)c3C2=O)cn1`?
**A.** IC50 [1]: 0.0106 µM; inhibition (INH) [4]: Active; Ratio IC50 [2]: > 9450; inhibition (INH) [3]: Not Active

**Q.** For `O=C(NCCN1CCOCC1)c1ccc(Cl)cc1` [MOCLOBEMIDE], which “inhibition (INH)” value [5] is on record?
**A.** Not Active

**Q.** Which results are given for `O=C1/C(=C/c2cccs2)COc2ccccc21`?
**A.** IC50 [1]: 1.13 µM; Ratio IC50 [2]: 88; inhibition at 100 µM [3]: 40%

**Q.** What does the source list for `Nc1ncc(/C=C2\COc3ccccc3C2=O)cn1`?
**A.** IC50 [1]: 18.3 µM; Ratio IC50 [2]: > 5.5; inhibition (INH) [3]: Not Active

**Q.** Which results are given for `COc1ccc2c(c1)OC/C(=C\c1c[nH]cn1)C2=O`?
**A.** IC50 [1]: 10.6 µM; Ratio IC50 [2]: 9.4; inhibition at 100 µM [3]: 40%

**Q.** With `O=C1/C(=C/c2c[nH]c3ccccc23)COc2ccccc21` as the compound, how does the IC50 [1] read?
**A.** 0.181 µM

**Q.** What about the Ratio IC50 [2] of the same compound?
**A.** 551

**Q.** And the inhibition at 100 µM [3]?
**A.** 40%

**Q.** For `O=C1/C(=C/c2ccccn2)COc2ccccc21`, which IC50 [1] is on record?
**A.** 2.94 µM

**Q.** And the Ratio IC50 [2]?
**A.** > 34

**Q.** What about the “inhibition (INH)” value [3] of the same compound?
**A.** Not Active

**Q.** With `O=C1/C(=C/c2ccsc2)COc2ccccc21` as the compound, how does the IC50 [1] read?
**A.** 1.73 µM

**Q.** And the Ratio IC50 [2]?
**A.** 58

**Q.** And the inhibition at 100 µM [3]?
**A.** 40%

**Q.** With `O=C1Nc2ccccc2C1=O` [ISATIN] as the compound, how does the “inhibition (INH)” value [3] read?
**A.** Not Active
